# Test results published in ChEMBL document CHEMBL1121559, “Fluorinated analogues of 1-(2-chloroethyl)-3-cyclohexyl-1-nitrosourea: an attempt to control metabolism” (1980).
# “And” between values parts separate entries of the source, which are not always exact repeats. Equal entries are not always repeated.
# Assays:
# Mus musculus [1] = experiment: Median day of death was measured in mice intracerebrally implanted leukemia L1210 at 30 mg/kg administered intraperitoneally on day 1.; format: functional; conditions: route intraperitoneal
# How it was run: (§1)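 Mice implanted intracerebrally with an inoculum of 10⁵ L1210 leukemia cells. Compound given intraperitoneally on day 1 only. Read-outs were median day of death, % increase in life span calculated for animals dying, and 45-day survivors over total mice. Tests were run by an external cancer screening group.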
# Mus musculus [2] = experiment: Percent increase in life span was measured in mice intracerebrally implanted leukemia L1210 at 15 mg/kg administered intraperitoneally on day 1 only.; format: functional; conditions: L1210, ip, 24 h, route intraperitoneal; how it was run: as §1
# Mus musculus [3] = experiment: Percent increase in life span was measured in mice intracerebrally implanted leukemia L1210 at 30 mg/kg administered intraperitoneally on day 1 only.; format: functional; conditions: L1210, ip, 24 h, route intraperitoneal; how it was run: as §1
# Mus musculus [4] = experiment: Median day of death was measured in mice intracerebrally implanted leukemia L1210 at 25 mg/kg administered intraperitoneally on day 1.; format: functional; conditions: route intraperitoneal; how it was run: as §1
# Mus musculus [5] = experiment: Median day of death was measured in mice intracerebrally implanted leukemia L1210 at 10 mg/kg administered intraperitoneally on day 1.; format: functional; conditions: route intraperitoneal; how it was run: as §1
# Mus musculus [6] = experiment: Median day of death was measured in mice intracerebrally implanted leukemia L1210 at 35 mg/kg administered intraperitoneally on day 1.; format: functional; conditions: route intraperitoneal; how it was run: as §1
# Mus musculus [7] = experiment: Activity against TLX-5 lymphoma in mice Percent increase in survival time at 100 mg/kg,; format: functional
# Mus musculus [8] = experiment: Percent increase in life span was measured in mice intracerebrally implanted leukemia L1210 at 140-30 mg/kg administered intraperitoneally on day 1 only; Toxic; format: functional, organism-based; how it was run: as §1
# Mus musculus [9] = experiment: Activity against TLX-5 lymphoma in mice Percent increase in survival time at 5 mg/kg,; format: functional
# Mus musculus [10] = experiment: Median day of death was measured in mice intracerebrally implanted leukemia L1210 at 15 mg/kg administered intraperitoneally on day 1.; format: functional; conditions: route intraperitoneal; how it was run: as §1
# Mus musculus [11] = experiment: Percent increase in life span was measured in mice intracerebrally implanted leukemia L1210 at 35 mg/kg administered intraperitoneally on day 1 only.; format: functional; conditions: L1210, ip, 24 h, route intraperitoneal; how it was run: as §1
# Mus musculus [12] = experiment: Percent increase in life span was measured in mice intracerebrally implanted leukemia L1210 at 25 mg/kg administered intraperitoneally on day 1 only.; format: functional; conditions: L1210, ip, 24 h, route intraperitoneal; how it was run: as §1
# Mus musculus [13] = experiment: Activity against TLX-5 lymphoma in mice Percent increase in survival time at 10 mg/kg,; format: functional
# Mus musculus [14] = experiment: Percent increase in life span was measured in mice intracerebrally implanted leukemia L1210 at 10 mg/kg administered intraperitoneally on day 1 only.; format: functional; conditions: L1210, ip, 24 h, route intraperitoneal; how it was run: as §1
# Mus musculus [15] = experiment: Activity against TLX-5 lymphoma in mice Percent increase in survival time at 40 mg/kg,; format: functional
# Mus musculus [16] = experiment: Activity against TLX-5 lymphoma in mice Percent increase in survival time at 20 mg/kg,; format: functional
# Mus musculus [17] = experiment: Activity against TLX-5 lymphoma in mice Percent increase in survival time at 80 mg/kg,; format: functional
# Mus musculus [18] = experiment: Percent increase in life span was measured in mice intracerebrally implanted leukemia L1210 at 50 mg/kg administered intraperitoneally on day 1 only.; format: functional; conditions: L1210, ip, 24 h, route intraperitoneal; how it was run: as §1
# Mus musculus [19] = experiment: survivors / total number of mice intracerebrally implanted leukemia L1210 at 30 mg/kg administered intraperitoneally on day 1 only. 4-5 day; 8/10; format: functional; conditions: route intraperitoneal; how it was run: as §1
# Mus musculus [20] = experiment: survivors / total number of mice intracerebrally implanted leukemia L1210 at 60 mg/kg administered intraperitoneally on day 1 only. 4-5 day; 9/10; format: functional; conditions: route intraperitoneal; how it was run: as §1
# Mus musculus [21] = experiment: survivors / total number of mice intracerebrally implanted leukemia L1210 at 60 mg/kg administered intraperitoneally on day 1 only. 4-5 day; 8/10; format: functional; conditions: route intraperitoneal; how it was run: as §1
# Mus musculus [22] = experiment: Percent increase in life span was measured in mice intracerebrally implanted leukemia L1210 at 60 mg/kg administered intraperitoneally on day 1 only.; format: functional; conditions: route intraperitoneal; how it was run: as §1
# Mus musculus [23] = experiment: survivors / total number of mice intracerebrally implanted leukemia L1210 at 80 mg/kg administered intraperitoneally on day 1 only. 4-5 day; 3/8; format: functional; conditions: route intraperitoneal; how it was run: as §1
# Mus musculus [24] = experiment: survivors / total number of mice intracerebrally implanted leukemia L1210 at 40 mg/kg administered intraperitoneally on day 1 only. 4-5 day; 10/10; format: functional; conditions: route intraperitoneal; how it was run: as §1
# Mus musculus [25] = experiment: survivors / total number of mice intracerebrally implanted leukemia L1210 at 40 mg/kg administered intraperitoneally on day 1 only. 4-5 day; 8/9; format: functional; conditions: route intraperitoneal; how it was run: as §1
# Mus musculus [26] = experiment: Median day of death was measured in mice intracerebrally implanted leukemia L1210 at 60 mg/kg administered intraperitoneally on day 1.; format: functional; conditions: route intraperitoneal; how it was run: as §1
# Mus musculus [27] = experiment: survivors / total number of mice intracerebrally implanted leukemia L1210 at 50 mg/kg administered intraperitoneally on day 1 only. 4-5 day; 8/10; format: functional; conditions: route intraperitoneal; how it was run: as §1
# Mus musculus [28] = experiment: survivors / total number of mice intracerebrally implanted leukemia L1210 at 30 mg/kg administered intraperitoneally on day 1 only. 4-5 day; 1/9; format: functional; conditions: route intraperitoneal; how it was run: as §1
# Mus musculus [29] = experiment: (§2) Percent increase in life span was measured in mice intracerebrally implanted leukemia L1210 at 80 mg/kg administered intraperitoneally on day 1 only.; format: functional; conditions: L1210, ip, 24 h, route intraperitoneal; how it was run: as §1
# Mus musculus [30] = experiment: Median day of death was measured in mice intracerebrally implanted leukemia L1210 at 80 mg/kg administered intraperitoneally on day 1.; format: functional; conditions: route intraperitoneal; how it was run: as §1
# Mus musculus [31] = experiment: as §2; format: functional; conditions: L1210, ip, 24 h, route intraperitoneal; how it was run: as §1; remark: listed apart in the source
# Mus musculus [32] = experiment: Percent increase in life span was measured in mice intracerebrally implanted leukemia L1210 at 40 mg/kg administered intraperitoneally on day 1 only.; format: functional; conditions: L1210, ip, 24 h, route intraperitoneal; how it was run: as §1
# Mus musculus [33] = experiment: survivors / total number of mice intracerebrally implanted leukemia L1210 at 50 mg/kg administered intraperitoneally on day 1 only. 4-5 day; 8/9; format: functional; conditions: route intraperitoneal; how it was run: as §1
# Mus musculus [34] = experiment: Median day of death was measured in mice intracerebrally implanted leukemia L1210 at 40 mg/kg administered intraperitoneally on day 1.; format: functional; conditions: route intraperitoneal; how it was run: as §1
smiles,measurement,setting,value
O=NN(CCCl)C(=O)NC1C(F)(F)C(F)(F)C(F)(F)C(F)(F)C1(F)F,Median day of death,Mus musculus [1],8
same,ILS at 15 mg/kg,Mus musculus [2],0%
same,ILS at 30 mg/kg,Mus musculus [3],0%
same,Median day of death,Mus musculus [4],8
same,Median day of death,Mus musculus [5],8
same,Median day of death,Mus musculus [6],7
same,Increase,Mus musculus [7],-57.5%
same,ILS,Mus musculus [8],Toxic
same,Increase,Mus musculus [9],4.2%
same,Median day of death,Mus musculus [10],8
same,ILS at 35 mg/kg,Mus musculus [11],-13%
same,ILS at 25 mg/kg,Mus musculus [12],0%
same,Increase,Mus musculus [13],6.3%
same,ILS at 10 mg/kg,Mus musculus [14],0%
same,Increase,Mus musculus [15],11.6%
same,Increase,Mus musculus [16],-2.2%
same,Increase,Mus musculus [17],-38.3%
O=NN(CCCl)C(=O)NC1CCCCC1 [LOMUSTINE],ILS at 50 mg/kg,Mus musculus [18],350%
same,No. of survivors,Mus musculus [19],8
same,Median day of death,Mus musculus [1]; 30 mg/kg,37.5 and 15
same,No. of survivors,Mus musculus [20],9
same,No. of survivors,Mus musculus [21],8
same,ILS,Mus musculus [22],278% and 185%
same,No. of survivors,Mus musculus [23],3
same,No. of survivors,Mus musculus [24],10
same,Increase,Mus musculus [7],-36.2%
same,No. of survivors,Mus musculus [25],8
same,Median day of death,Mus musculus [26],26.5 and 20
same,No. of survivors,Mus musculus [27],8
same,No. of survivors,Mus musculus [28],1
same,ILS at 80 mg/kg,Mus musculus [29],135%
same,Median day of death,Mus musculus [30],16.5 and 10
same,Increase,Mus musculus [9],21.2%
same,ILS at 80 mg/kg,Mus musculus [31],42%
same,Increase,Mus musculus [13],53.1%
same,ILS at 40 mg/kg,Mus musculus [32],257%
same,Increase,Mus musculus [15],189.3%
same,No. of survivors,Mus musculus [33],8
same,Median day of death,Mus musculus [34],25
same,Increase,Mus musculus [16],95.9%
same,Increase,Mus musculus [17],-25.6%
